# Target: T1, Nitric oxide synthase, inducible (Mus musculus, UniProt P29477)
# T1 sequence (P29477 whole entry): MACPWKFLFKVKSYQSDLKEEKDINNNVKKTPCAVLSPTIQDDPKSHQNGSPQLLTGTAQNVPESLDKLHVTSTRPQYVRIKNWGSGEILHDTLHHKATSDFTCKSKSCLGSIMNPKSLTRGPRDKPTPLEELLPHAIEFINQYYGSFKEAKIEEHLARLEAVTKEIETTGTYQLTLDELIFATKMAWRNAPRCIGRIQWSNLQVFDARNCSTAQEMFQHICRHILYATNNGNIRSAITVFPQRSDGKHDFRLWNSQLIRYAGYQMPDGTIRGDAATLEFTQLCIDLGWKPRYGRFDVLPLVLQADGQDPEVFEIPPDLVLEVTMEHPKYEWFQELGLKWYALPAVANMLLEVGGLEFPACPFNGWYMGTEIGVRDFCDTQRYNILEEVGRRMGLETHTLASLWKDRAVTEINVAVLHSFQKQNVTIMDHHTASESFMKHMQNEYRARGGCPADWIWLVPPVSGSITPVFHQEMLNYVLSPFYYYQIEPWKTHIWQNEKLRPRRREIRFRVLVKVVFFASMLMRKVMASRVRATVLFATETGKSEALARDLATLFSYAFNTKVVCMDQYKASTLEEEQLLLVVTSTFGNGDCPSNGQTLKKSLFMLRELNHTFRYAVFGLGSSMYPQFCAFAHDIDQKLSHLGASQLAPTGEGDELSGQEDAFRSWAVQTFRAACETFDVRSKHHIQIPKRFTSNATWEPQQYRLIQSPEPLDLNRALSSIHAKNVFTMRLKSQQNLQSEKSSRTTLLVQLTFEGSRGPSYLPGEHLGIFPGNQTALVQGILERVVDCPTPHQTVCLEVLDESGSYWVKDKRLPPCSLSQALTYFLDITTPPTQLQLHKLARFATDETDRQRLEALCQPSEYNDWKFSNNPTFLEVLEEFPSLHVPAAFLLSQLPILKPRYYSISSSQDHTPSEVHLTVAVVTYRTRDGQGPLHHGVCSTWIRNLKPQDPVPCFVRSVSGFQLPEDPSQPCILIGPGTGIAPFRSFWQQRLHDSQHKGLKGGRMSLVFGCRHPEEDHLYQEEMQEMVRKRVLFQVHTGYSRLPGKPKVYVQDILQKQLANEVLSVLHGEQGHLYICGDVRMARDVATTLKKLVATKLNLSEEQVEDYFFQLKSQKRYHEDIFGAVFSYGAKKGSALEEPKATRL
# Assay: Inhibition of iNOS induction in mouse RAW264.7 cells assessed as NO production
# In short: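 RAW 264.7 cells seeded at 8 × 10⁴ per well in DMEM/10% FBS and grown 2 days. Then exposed to LPS with compound or DMSO for 20 h. Supernatant nitrite measured by Griess reaction (sulfanilamide/NED) at 550 nm minus 620 nm background, quantified against a sodium nitrite standard curve. At least four experiments in triplicate.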
row,SMILES,IC50 [µM]
1,CC(C)(C)C1=NN(c2cccc(Cl)c2)C(c2ccc(F)c(O)c2)C1 (stereo not given),4.6
2,Oc1ccc(C2CC(c3cccs3)=NN2c2ccc(Br)cc2)cc1 (stereo not given),3.4
3,Oc1ccc(C2CC(c3cccs3)=NN2c2ccc(C(F)(F)F)cc2)cc1 (stereo not given),2.4

# Further compounds by falling IC50, results first:
row,IC50 [µM],SMILES
1,7.5,CC(C)(C)C1=NN(c2ccc(Cl)cc2)C(c2ccc(O)cc2)C1 (stereo not given)
2,0.8,COc1cc(C=CC(=O)CC(=O)C=Cc2ccc(O)c(OC)c2)ccc1O
